# Experimental data of several laboratories.
# Lines come from different studies, so protocols differ.
# AMY2: Pancreatic alpha-amylase (AMY2, Sus scrofa, UniProt P00690)
# GAK: Cyclin-G-associated kinase (GAK, Homo sapiens, UniProt O14976)
# Genome polyprotein protease: Genome polyprotein, protease (Hepatitis C virus genotype 1b, UniProt Q9WMX2)
# PADI3: Protein-arginine deiminase type-3 (PADI3, Homo sapiens, UniProt Q9ULW8)
# Maoa: Amine oxidase [flavin-containing] A (Maoa, Rattus norvegicus, UniProt P21396)
# KRAS G12C: GTPase KRas (KRAS, Homo sapiens, UniProt P01116, G12C)
# EIF2AK3: Eukaryotic translation initiation factor 2-alpha kinase 3 (EIF2AK3, Homo sapiens, UniProt Q9NZJ5)
Structure (SMILES),target,assay,conditions,endpoint,value
Cc1cccc(N(O)N=Nc2ccc(S(=O)(=O)Nc3onc(C)c3C)cc2)c1,AMY2,"enzyme activity, inhibitor",120 µg/mL,inhibition,31.6%
COc1cc(C=CC(=O)CC(c2ccc(N(C)C)cc2)n2ccnc2)ccc1O (centres unmarked),AMY2,"enzyme activity, inhibitor, absorbance",2.5 µg/mL,inhibition,67.3%
CS(=O)(=O)c1ccc(Nc2ccnc3ccc(C(F)(F)F)cc23)cc1,GAK,"thermal stability, DSF",10 µM,ΔTm,0.2 °C
O=C1O[C@H]2[C@@H]3OC(=O)c4cc(O)c(O)c(O)c4-c4c(O)c(O)c5oc(=O)c6c(c(O)c(O)c7oc(=O)c4c5c76)-c4c(cc(O)c(O)c4O)C(=O)OC[C@H]3OC(O)[C@@H]2OC(=O)c2cc(O)c(O)c(O)c2-c2c1cc(O)c(O)c2O (mixture of isomers),Genome polyprotein protease,"enzyme activity, inhibitor, fluorescence",,IC90,~2500 nM
COc1cc(Nc2ccnc3ccccc23)cc(OC)c1OC,GAK,"thermal stability, DSF",10 µM,ΔTm,4.4 °C
N=C(CCl)NCCC[C@H](NC(=O)c1ccccc1C(=O)O)c1nn[nH]n1,PADI3,"enzyme activity, inhibitor",,kinact/KI,207 M⁻¹ s⁻¹
CCCN(O)N=Nc1ccc(S(=O)(=O)Nc2nccs2)cc1,AMY2,"enzyme activity, inhibitor",240 µg/mL,inhibition,63.2%
N#Cc1ccccc1Nc1ccnc2ccc(C(F)(F)F)cc12,GAK,"thermal stability, DSF",10 µM,ΔTm,0.6 °C
Nc1ncnc2occ(-c3ccc(NC(=O)Nc4cc(C(F)(F)F)ccc4F)cc3)c12,GAK,"cell-free assay, inhibitor",20 µM,remaining signal,41%
Cc1cc(NS(=O)(=O)c2ccc(N=NN(O)c3ccccc3)cc2)no1,AMY2,"enzyme activity, inhibitor",300 µg/mL,inhibition,73.7%
NCc1ccc(Br)cc1,Maoa,"enzyme activity, substrate",pH 7.5,Km,34 µM
CC(C)(C)n1nnc([C@H](CCCNC(=N)CF)NC(=O)c2ccccc2)n1,PADI3,"enzyme activity, inhibitor",,kinact/KI,8.67 M⁻¹ s⁻¹
C=CC(=O)Nc1cccc(-c2noc([C@@]3(C)CCCc4sc(N)c(C#N)c43)n2)c1,KRAS G12C,cell-free assay,,kinact,0.000185 s⁻¹
COc1ccc(Nc2ncnc3ccc(C(F)(F)F)cc23)cc1,GAK,"thermal stability, DSF",10 µM,ΔTm,0.3 °C
CN(O)N=Nc1ccc(S(=O)(=O)Nc2nccs2)cc1,AMY2,"enzyme activity, inhibitor",120 µg/mL,inhibition,42.1%
CC(C)(C)n1nnc([C@H](CCCNC(=N)CCl)NC(=O)c2ccccc2C(=O)O)n1,PADI3,"enzyme activity, inhibitor",,kinact/KI,292 M⁻¹ s⁻¹
CCCN(O)N=Nc1ccc(S(=O)(=O)Nc2cc(C)on2)cc1,AMY2,"enzyme activity, inhibitor",20 µg/mL,inhibition,10.5%
COc1cc(Nc2cnc(C#N)c(O[C@H](C)CN(C)C)n2)ncc1-c1cnn(C)c1,EIF2AK3,"enzyme activity, inhibitor, radiometric",10 µM,remaining activity,93%
C=CC(=O)Nc1ccc(-c2noc([C@@]3(C)CCCc4sc(N)c(C#N)c43)n2)cc1,KRAS G12C,"cell-free assay, inhibitor",,kinact,0.000194 s⁻¹
Cc1ccc(N(O)N=Nc2ccc(S(=O)(=O)Nc3cc(C)on3)cc2)cc1,AMY2,"enzyme activity, inhibitor",60 µg/mL,inhibition,26.3%
FC(F)(F)c1ccc2nccc(Nc3ccc4c(c3)OCO4)c2c1,GAK,"thermal stability, DSF",10 µM,ΔTm,3.2 °C
CC(C)(C)n1nnc([C@H](CCCNC(=N)CCl)NC(=O)c2ccccc2)n1,PADI3,"enzyme activity, inhibitor",,kinact/KI,7.67 M⁻¹ s⁻¹
CCCN(O)N=Nc1ccc(S(=O)(=O)Nc2onc(C)c2C)cc1,AMY2,"enzyme activity, inhibitor",20 µg/mL,inhibition,26.3%
CCCOc1ccc(OC)c(F)c1C(=O)c1ccc(C(=O)N[C@@H]2CNC[C@H]2NC(=O)c2ccc3[nH]ncc3c2)cc1,"Serine/threonine-protein kinase MRCK beta (CDC42BPB, Homo sapiens, UniProt Q9Y5S2)","enzyme activity, inhibitor",0.75 µM,remaining activity,7%
Cn1c2c(c3ccc(Cl)c(Cl)c31)C(C#N)C1(CCNCC1)NC2=O (racemic),"Serine/threonine-protein kinase DCLK1 (DCLK1, Homo sapiens, UniProt O15075)","thermal stability, DSF",10 µM,ΔTm,0.9 °C
COc1cc(C=Cc2cc(-c3ccc(N(C)C)cc3)nc(O)n2)ccc1O,AMY2,"enzyme activity, inhibitor, absorbance",10 µg/mL,inhibition,82.6%
FC(F)(F)Oc1cccc(-c2cnc3ccc(-c4ccncc4)nn23)c1,EIF2AK3,"enzyme activity, inhibitor, radiometric",5 µM,activity vs control,67%
CC(C)(C)n1nnc([C@H](CCCNC(=N)CCl)NC(=O)c2ccc(-c3ccccc3)cc2)n1,PADI3,"enzyme activity, inhibitor",,kinact/KI,82.3 M⁻¹ s⁻¹
O=c1oc2c(O)c(O)cc3c(=O)oc4c(O)c(O)cc1c4c23,Genome polyprotein protease,"enzyme activity, inhibitor, fluorescence",,IC90,< 10000 nM
CCN(O)N=Nc1ccc(S(=O)(=O)Nc2cc(C)on2)cc1,AMY2,"enzyme activity, inhibitor",20 µg/mL,inhibition,26.3%
COc1ccc(CN)cc1,Maoa,"enzyme activity, substrate",pH 7.5,Km,80 µM
Fc1cc(Nc2ccnc3ccc(C(F)(F)F)cc23)ccc1Cl,GAK,"thermal stability, DSF",10 µM,ΔTm,4.5 °C
N=C(CCl)NCCC[C@H](NC(=O)c1ccc(-c2ccccc2)cc1)c1nn[nH]n1,PADI3,"enzyme activity, inhibitor",,kinact/KI,131 M⁻¹ s⁻¹
COc1ccc(Nc2ccnc3ccc(C(F)(F)F)cc23)cc1OC,GAK,"thermal stability, DSF",10 µM,ΔTm,3.4 °C
CN1CCN(C(=O)c2ccc3cc(CCNc4ccnc5ccc(C#N)cc45)ccc3c2)CC1,"Cyclin-dependent kinase 19, with cyclin C (CDK19, Homo sapiens, UniProt Q9BWU1)","binding, TR-FRET",,kon,939000 M⁻¹ s⁻¹
Cc1ccc(C(=O)Nc2ccc(CN3CCN(C)CC3)c(C(F)(F)F)c2)cc1C#Cc1cnc2cccnn12,GAK,"enzyme activity, inhibitor",23.5 nM,remaining activity,73%
FC(F)(F)c1ccc2nccc(Nc3ccc4c(c3)OCCO4)c2c1,GAK,"thermal stability, DSF",10 µM,ΔTm,1.5 °C
COc1cc(C=CC(=O)CC(c2ccc([N+](=O)[O-])cc2)n2ccnc2)ccc1O (centres unmarked),AMY2,"enzyme activity, inhibitor, absorbance",2.5 µg/mL,inhibition,62.6%
